# Results collected from several papers.
# LNPEP: Leucyl-cystinyl aminopeptidase (LNPEP, Homo sapiens, UniProt Q9UIQ6)
# MMP13: Collagenase 3 (MMP13, Homo sapiens, UniProt P45452)
# SLCO1B1: Solute carrier organic anion transporter family member 1B1 (SLCO1B1, Homo sapiens, UniProt Q9Y6L6)
# Kcna3: Potassium voltage-gated channel subfamily A member 3 (Kcna3, Mus musculus, UniProt P16390)
# F12: Coagulation factor XII (F12, Homo sapiens, UniProt P00748)
Compound,target,test,test system,conditions,IC50
Cc1ncsc1-c1ccc(CNC(=O)[C@@H]2C[C@H](O)CN2C(=O)[C@@H](NC(=O)C2(F)CC2)C(C)(C)C)c(OCCOc2ccc(CN3CCN(c4cc(-c5ccccc5O)nnc4N)CC3)cc2)c1,"Protein polybromo-1, bromodomain (PBRM1, Homo sapiens, UniProt Q86U86)","cell-free assay, TR-FRET",,,0.51 µM
CN(c1cccc(-c2nnn[nH]2)c1)S(=O)(=O)c1cc(Br)c(Cl)s1,LNPEP,"enzyme activity, inhibitor, fluorescence",,,11.8 µM
Cn1nc(C(=O)NCc2ccc(C(=O)O)cc2)cc1-c1ccc2[nH]c(-c3ccncn3)cc2c1,MMP13,"enzyme activity, inhibitor, FRET",,,0.00081 µM
CC/C=C\C/C=C\C/C=C\C/C=C\C/C=C\CCCC(=O)O,"DNA polymerase delta catalytic subunit (POLD1, Homo sapiens, UniProt P28340)","enzyme activity, inhibitor",,,39.2 µM
Nc1ccccc1S(N)(=O)=O,SLCO1B1,"transporter uptake, inhibitor, fluorescence",CHO,"30 min, pH 7.4",> 100 µM
CCCC[C@H](NC(=O)[C@H](C)c1c(C)[nH]c2ccc(O)cc12)c1ncc(-c2cc3ccccc3nc2OC)[nH]1,"Histone deacetylase 11 (HDAC11, Homo sapiens, UniProt Q96DB2)","enzyme activity, inhibitor",,,0.1 µM
Nc1nc2ccc(OC(F)(F)F)cc2s1,Kcna3,"ion current, inhibitor, patch clamp",,,50 µM
Nc1ncc2c(n1)-c1c([nH]c3ccc(-c4ccc(F)cc4)cc13)CCC2,"Dual serine/threonine and tyrosine protein kinase (DSTYK, Homo sapiens, UniProt Q6XUX3)","enzyme activity, inhibitor, radiometric",,,3.9 µM
CCOC(=O)[C@H](CCc1ccccc1)N[C@@H](C)C(=O)N1[C@H](C(=O)O)C[C@@H]2CCC[C@@H]21,SLCO1B1,"transporter uptake, inhibitor, fluorescence",CHO,"30 min, pH 7.4",4 µM
Cc1ccc(C(C)C)c(O)c1,"gbr-2 (Haemonchus contortus, UniProt O46124)","ion current, antagonist, two-electrode voltage clamp",,oocytes,1200 µM
O=S(=O)(Nc1cccc(-c2nnn[nH]2)c1)c1cc(C(F)(F)F)cc(C(F)(F)F)c1,LNPEP,"enzyme activity, inhibitor, fluorescence",,,4.1 µM
Cc1noc(-c2cc3cc(-c4nc(C(=O)NCc5ccccn5)[nH]c4C)ccc3[nH]2)n1,MMP13,"enzyme activity, inhibitor, FRET",,,0.0031 µM
O=S(=O)(Nc1cccc(-c2nnn[nH]2)c1)c1cc(Br)c(Cl)s1,LNPEP,"enzyme activity, inhibitor, fluorescence",,,1.1 µM
O=c1ccc2c(OCCCCOc3ccccc3)c3ccoc3c(O)c2o1,Kcna3,"ion current, inhibitor, patch clamp",,,0.159 µM
COC(=O)c1nc(N)n(C(=O)c2ccc(C(C)(C)C)cc2)n1,F12,"enzyme activity, inhibitor, absorbance",,,~0.11 µM
CC(C)C[C@H](NC(=O)[C@H]1O[C@@H]1C(=O)O)C(=O)NCCCCN=C(N)N,"Papain (Carica papaya, UniProt P00784)","enzyme activity, inhibitor",,,0.00015 µM
CCC1CN(C(=O)NCC(F)(F)F)CC1N(C)c1ncnc2[nH]ccc12 (centres unmarked),"Tyrosine-protein kinase JAK1 (JAK1, Homo sapiens, UniProt P23458)","enzyme activity, inhibitor, ADP detection",,,0.93 µM
COc1ccc(Cl)cc1NC(=O)COC(=O)C(CC(C)C)N1C(=O)C2CC=CCC2C1=O (centres unmarked),"Cruzipain (Trypanosoma cruzi, UniProt P25779)","enzyme activity, inhibitor",,,13 µM
CCNC(=O)c1nc(-c2ccc3[nH]c(-c4nc(C)no4)cc3c2)c(C)[nH]1,MMP13,"enzyme activity, inhibitor, FRET",,,0.011 µM
CC[C@@H](C(=O)Nc1ccc(C(N)=O)c(F)c1)n1cc(OC)c(-c2cc(Cl)ccc2-n2cc(C(F)(F)F)nn2)cc1=O,F12,"enzyme activity, inhibitor",,,> 2 µM
CCn1c(-c2nc3ccc(C(=O)N4CCCC(N)C4)cc3n2C)cc2ccccc21 (centres unmarked),"Muscarinic acetylcholine receptor M1 (CHRM1, Homo sapiens, UniProt P11229)","calcium signal, antagonist, fluorescence",,,> 15.8 µM
O=S(=O)(Nc1cccc(-c2nnn[nH]2)c1)c1cc(C(F)(F)F)ccc1C(F)(F)F,LNPEP,"enzyme activity, inhibitor, fluorescence",,,0.8 µM
N[C@@H](CC(=O)N1CCN(C(c2ccc(F)cc2)c2ccc(F)cc2)CC1)C(=O)N1Cc2ccccc2C1,"Lysosomal Pro-X carboxypeptidase (PRCP, Homo sapiens, UniProt P42785)","enzyme activity, inhibitor",,,8.43 µM
